# Screening results deposited in PubChem BioAssay by Broad Institute.
# Sampled rows, rich in hits. Any-hit rate of the full collection: about 2.2%.
# Statin myotox sup – suppression of simvastatin myotoxicity; C2C12 myotubes + simvastatin, ATP luminescence, 48 h; scaled: DMSO 0, geranylgeraniol control 100; rescue of ATP level, % at 7.49 µM; 0.78% of 330,000 active;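 active means mean ATP rescue above about 67%, or every replicate alone reaching that limit, limit read from the data, passing the limit was not always enough; inconclusive means no clear call, values can overlap the other calls; inactive means mean under the limit and some replicate under it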;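 further: myotubes were challenged with 10 µM simvastatin during compound exposure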
# DENV2 CPE – inhibitors of DENV2 cytopathic effect | DENV2-infected cells, cytopathic effect rescue, plate reader | CPE inhibition, % at 9.99 µM | 1.7% of 350,000 active | AID 651640; in the data active means CPE inhibition above about 20%, passing the limit was not always enough; inconclusive means no clear call, values can overlap the other calls; tested in BHK-21 cells;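 further: 0% = median of neutral control wells and 100% = median of positive control wells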
# E-sel inducer – E-selectin induction on HUVECs; HUVEC E-selectin immunofluorescence imaging; normalized: neutral wells 0, TNF-alpha wells 100; activation, % at 7.58 µM; 0.37% of 260,000 active; AID 686992;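 active means mean E-selectin-positive cell signal at least 10% of the positive control, reached in at least 60% of replicates, without over 20% cell loss; inconclusive means no rule given, readout overlaps actives, possibly toxicity-flagged; inactive means the rest, including those meeting only one limit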
# Target sequence (P16581 whole entry, looked up): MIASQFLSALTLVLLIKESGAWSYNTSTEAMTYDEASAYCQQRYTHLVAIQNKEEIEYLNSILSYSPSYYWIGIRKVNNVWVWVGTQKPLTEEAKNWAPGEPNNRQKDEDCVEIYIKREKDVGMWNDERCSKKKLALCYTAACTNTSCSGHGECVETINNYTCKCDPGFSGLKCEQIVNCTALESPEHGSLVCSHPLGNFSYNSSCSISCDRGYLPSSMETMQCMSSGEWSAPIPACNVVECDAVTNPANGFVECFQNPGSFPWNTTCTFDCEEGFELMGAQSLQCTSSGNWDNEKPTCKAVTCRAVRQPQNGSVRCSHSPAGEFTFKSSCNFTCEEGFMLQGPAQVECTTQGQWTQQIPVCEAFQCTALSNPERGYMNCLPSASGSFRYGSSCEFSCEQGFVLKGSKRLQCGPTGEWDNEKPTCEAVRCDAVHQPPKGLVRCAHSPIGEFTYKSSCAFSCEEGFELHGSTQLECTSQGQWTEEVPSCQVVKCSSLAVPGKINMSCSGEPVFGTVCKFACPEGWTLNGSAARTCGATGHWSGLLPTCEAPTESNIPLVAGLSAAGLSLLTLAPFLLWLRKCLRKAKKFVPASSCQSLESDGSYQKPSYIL
#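 Test system – human umbilical vein endothelial cells (HUVEC), E-selectin induction · Input – 3,000 HUVEC seeded per well · Buffer or medium – EGM-2, gelatin · Compound dosing – single-point compound dose · Detection – immunofluorescence imaging · Measure – percent E-selectin-positive cells · Controls – TNF-alpha high, DMSO low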
# Starred values were filed as active, the others as inactive; ? = inconclusive; / = not tested or not shown.
SMILES,Statin myotox sup,DENV2 CPE,E-sel inducer
COc1ccc(CC(=O)c2ccc(OC)c(OC)c2)cc1,/,4,-2
CCS(=O)(=O)Nc1ccc2c(c1)C(=O)N(C)[C@@H]1CC[C@@H](CC(=O)OC)O[C@@H]1CO2,-13,3,0
CC(=O)NC1C(=O)N(CCN2CCOCC2)c2ccc(Cl)cc21 (configuration not stated),-2,2,0
Cc1ccc(S(=O)(=O)N(C)C[C@@H]2OCCCC[C@H](C)Oc3ccc(NC(=O)Nc4ccc(C(F)(F)F)cc4)cc3C(=O)N([C@H](C)CO)C[C@@H]2C)cc1,/,23*,/
C[C@@H]1CN([C@@H](C)CO)C(=O)Cc2cc(NC(=O)CCCCCC(=O)Nc3ccccc3N)ccc2O[C@H]1CN(C)Cc1ccncc1,14,-13,/
O=C(Nc1ccc(C(F)(F)F)cc1)c1ccc2nc[nH]c2c1,-21,-9,1
O=C(Nc1nc2ccccc2s1)c1ccc([N+](=O)[O-])o1,/,-1,0
O=C(NC(c1ccc(Cl)cc1)c1cnccn1)C1CCN(Cc2ccc(Oc3ccccc3)cc2)CC1 (configuration not stated),-8,84*,0
Cc1ccc(-c2noc(CCC(=O)NCCN3CCN(Cc4ccccc4)CC3)n2)cc1,-7,/,/
CCCNC(=O)N1CCC2(CC1)CN(C(=O)CC)[C@@H](CO)c1c2c2ccc(OC)cc2n1C,/,-3,0
CCCC(=O)Nc1ccc2c(c1)OC[C@H](C)N(Cc1nccs1)C[C@H](C)[C@H](OC)CN(C)C2=O,9,-10,1
C[C@@H]1CCCCO[C@@H](CN(C)C(=O)NC2CCCCC2)[C@H](C)CN([C@@H](C)CO)C(=O)c2cc(NC(=O)CCC(F)(F)F)ccc2O1,-8,-5,0
C[C@H]1CN([C@@H](C)CO)C(=O)c2cc(NC(=O)C3CCCCC3)ccc2O[C@@H]1CN(C)Cc1ccc(C(F)(F)F)cc1,/,-14,-3
C[C@@H]1CN([C@@H](C)CO)C(=O)Cc2cc(NS(=O)(=O)c3ccc(F)cc3)ccc2O[C@H]1CN(C)Cc1ccc(Oc2ccccc2)cc1,99*,3,0
C/C=C/c1cnc2c(c1)C(=O)N([C@@H](C)CO)C[C@H](C)[C@@H](CN(C)Cc1ccncc1)O2,1,2,0
CCCC(=O)Nc1ccc2c(c1)C(=O)N(C)C[C@@H](OC)[C@H](C)CN(C(=O)CC)[C@H](C)CO2,-1,/,0
Cc1ccc(S(=O)(=O)N2CC[C@@H]3[C@H](CO)Nc4ccc(-c5ccccc5F)cc4[C@@H]32)cc1,1,147*,-1
O=C(C[C@@H]1C=C[C@@H](NC(=O)c2ccc(F)cc2)[C@@H](CO)O1)NCCc1ccncc1,6,1,0
COCC(=O)N1CC2(C1)[C@H](c1ccc(-c3cccc(C)c3)cc1)[C@@H](CO)N2C(=O)C1CC1,/,-15,0
O=[N+]([O-])c1c(NCCO)cc(N2CCC3(CC2)OCCO3)c2nonc12,-6,/,/
C[C@@H]1CCCCO[C@@H](CN(C)Cc2ccncc2)[C@H](C)CN([C@@H](C)CO)C(=O)c2cc(NC(=O)NC3CCCCC3)ccc2O1,35,-10,0
Cc1ccc(O)c(NC(=O)c2cc(-c3cccs3)on2)c1,213*,4,/
CN1CCN(C(=O)C[C@@H]2CC[C@H]3[C@@H](COC[C@H](O)CN3CC3CCCC3)O2)CC1,/,-11,0
O=C(NCC(=O)N(c1ccc(Cl)cc1)C(C(=O)NC1CCCC1)c1ccncc1)c1ccco1 (configuration not stated),-6,3,/
C[C@@H]1CN([C@H](C)CO)S(=O)(=O)c2ccc(C3=CCCC3)cc2O[C@H]1CN(C)C(=O)c1ccncc1,-29,45*,0
SMILES,Statin myotox sup,DENV2 CPE,E-sel inducer
CCOc1ccc(NS(=O)(=O)c2cc(C(=O)N3CCC3)ccc2Cl)cc1,6,47*,/
CC(C)C[C@@H]1NC(=O)[C@@H]2C[C@H](C(=O)O)[C@H](c3cccc(OCCO)c3)N2C1=O,/,3,/
CCO[C@@H]1OC(C(=O)N2CCCC2)=C[C@H](c2ccccc2)[C@H]1CCCO,/,8,/
CCN(Cc1ccc(OC)c(COC)c1)CC1CCCN(CCc2cccc(OC)c2)C1 (configuration not stated),-5,25*,/
C[C@@H]1CN([C@H](C)CO)C(=O)CCCn2nncc2CO[C@@H]1CN(C)S(=O)(=O)c1ccccc1,-6,?,0
C[C@@H]1CN([C@@H](C)CO)C(=O)c2cc(NC(=O)Nc3ccc4c(c3)OCO4)ccc2O[C@@H]1CN(C)CC1CCCCC1,-12,-3,19
C#CCOCCOCCOCCNc1nc(N2CCN(C(=O)CCCCCCCCCCNC(=O)Cn3cc(C[C@@H](C)O)nn3)CC2)nc(N2CCN(C(=O)CCCCCCCCCCNC(=O)[C@@H]([C@H](C)O)n3cc(C)nn3)CC2)n1,106*,/,/
Cn1c(=O)oc2cc(S(=O)(=O)N3CCCC(C(=O)NCCN4CCOCC4)C3)ccc21 (configuration not stated),/,83*,0
Clc1ccc(C=Cc2ccccn2)c(Cl)c1,-5,38*,/
CSc1nsc(/C=C/Nc2ccc(Cl)cc2)c1C#N,125*,/,/
COc1ccccc1CN1[C@@H]2CN(C(=O)c3ccncc3)c3ccccc3[C@@H]2[C@@H]1CO,10,-8,0
C[C@H](CO)N1C[C@H](C)[C@H](CN(C)C(=O)C2CCOCC2)Oc2ncc(Br)cc2C1=O,-12,8,0
C[C@@H]1CN([C@@H](C)CO)C(=O)c2cc(N(C)C)ccc2O[C@@H]1CN(C)Cc1ccc(C(=O)Nc2ccccc2N)cc1,-123,-4,/
C/C=C/c1ccc2c(c1)O[C@@H](CN(C)C(C)=O)[C@@H](C)CN([C@@H](C)CO)S2(=O)=O,4,-4,1
Fc1ccc(Cn2cccc2C2=NC(c3ccccc3)CO2)cc1 (configuration not stated),/,-3,/
Cc1cccc(NCc2n[nH]c(=S)n2-c2ccccc2)c1,/,15,1
C[C@H]1CN([C@@H](C)CO)C(=O)Cc2cc(NC(=O)CCC(F)(F)F)ccc2O[C@H]1CN(C)C(=O)Nc1ccccc1,4,16,0
CC(C)CC#Cc1cnc2c(c1)C(=O)N([C@H](C)CO)C[C@@H](C)[C@H](CN(C)Cc1ccc(C(=O)O)cc1)O2,/,-1,0
CCC(=O)Nc1ccc2c(c1)OC[C@@H](C)N(Cc1cccnc1)C[C@H](C)[C@@H](OC)CN(C)C2=O,-16,48*,0
CCN1[C@H](C(=O)NCCCN(C)C)[C@@H](CO)[C@@H]2Cn3c(ccc(-c4cccc(F)c4)c3=O)[C@@H]21,/,80*,0
